The values that follow come from ChEMBL document CHEMBL1133462, “Discovery of novel and potent retinoic acid receptor alpha agonists: syntheses and evaluation of benzofuranyl-pyrrole and benzothiophenyl-pyrrole derivatives” (2000).

The nature of experiment [1]: Inhibition of LPS-induced mouse B-lymphocyte proliferation (Mean of IC50/ATRA IC50). Type of experiment: functional. Summed up: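 BALB/c splenocytes at 1.2 × 10⁵ cells/well in RPMI-1640 with 50 µM 2-mercaptoethanol, 10% FBS and 5 µg/mL E. coli LPS. Compounds were tested in log dilutions from 1.0 × 10^-6 to 1.0 × 10^-12 M final, in triplicate, for 3 days at 37 °C and 5% CO₂. IC50 was fitted by nonlinear regression and divided by the ATRA IC50. Reported as mean ± SEM of triplicates.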

Experiment [2] deals with T1, Retinoic acid receptor alpha (Homo sapiens) (UniProt P10276).
T1 sequence (whole entry): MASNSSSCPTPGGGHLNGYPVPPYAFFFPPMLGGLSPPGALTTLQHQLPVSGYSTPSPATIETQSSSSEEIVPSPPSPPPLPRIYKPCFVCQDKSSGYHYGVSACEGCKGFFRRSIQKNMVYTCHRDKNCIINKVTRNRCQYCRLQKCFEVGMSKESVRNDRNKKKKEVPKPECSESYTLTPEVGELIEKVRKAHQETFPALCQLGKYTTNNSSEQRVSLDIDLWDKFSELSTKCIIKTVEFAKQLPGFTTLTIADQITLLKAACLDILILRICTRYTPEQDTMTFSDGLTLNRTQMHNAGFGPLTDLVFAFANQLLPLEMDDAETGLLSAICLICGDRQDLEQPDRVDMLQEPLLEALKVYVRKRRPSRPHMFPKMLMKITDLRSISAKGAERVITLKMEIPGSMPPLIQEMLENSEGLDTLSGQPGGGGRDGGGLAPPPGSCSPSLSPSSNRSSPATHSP
The experiment is described as follows: Relative transcriptional activation in COS cells expressing Retinoic acid receptor alpha compared to ATRA. Type of experiment: functional, cell-based. Summed up: (§1)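 COS-1 cells were lipofected with receptor and reporter vectors. After 4 h the medium was changed to DMEM/10% FBS for a further 20 h, then cells were reseeded at 3 × 10⁴/well. After 6 h, compounds were added in log dilutions from 3.0 × 10^-6 to 1.0 × 10^-10 M, in duplicate, for 48 h. Supernatant PLAP activity was measured. EC30 (concentration giving 30% of maximal response) was normalized to ATRA EC30. Values averaged from at least two experiments.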

Experiment [3] deals with T1, Retinoic acid receptor alpha (Homo sapiens). The experiment is described as follows: Inhibition of [3H]-ATRA binding to Retinoic acid receptor alpha (RAR-alpha). A digest of the protocol:
(§2)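 Competitive binding of [³H]ATRA to individual RAR subtypes. Each IC50 was divided by the ATRA IC50 to give a relative IC50. Reported as mean ± SEM, averaged from at least two experiments.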

For experiment [4], the target named is T2, Retinoic acid receptor gamma (Homo sapiens) (UniProt P13631).
T2 sequence (whole entry): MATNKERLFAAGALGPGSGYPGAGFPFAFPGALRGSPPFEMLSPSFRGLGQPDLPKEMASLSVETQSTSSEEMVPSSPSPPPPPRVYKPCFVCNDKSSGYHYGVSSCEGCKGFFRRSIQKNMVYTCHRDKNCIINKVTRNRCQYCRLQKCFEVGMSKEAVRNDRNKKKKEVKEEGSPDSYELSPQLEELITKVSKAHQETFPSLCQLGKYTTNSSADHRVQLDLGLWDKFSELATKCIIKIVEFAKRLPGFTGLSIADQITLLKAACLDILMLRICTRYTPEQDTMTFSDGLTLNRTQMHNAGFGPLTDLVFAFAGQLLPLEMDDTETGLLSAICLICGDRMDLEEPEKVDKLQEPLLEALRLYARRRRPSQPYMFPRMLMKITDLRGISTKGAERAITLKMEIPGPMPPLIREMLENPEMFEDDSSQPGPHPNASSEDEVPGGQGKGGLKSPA
Nature of the experiment: Relative transcriptional activation in COS cells expressing Retinoic acid receptor gamma compared to ATRA. Type of experiment: functional, cell-based. Summed up: as §1

Experiment [5] concerns the target T3, Retinoic acid receptor beta (Homo sapiens) (UniProt P10826).
T3 sequence (whole entry): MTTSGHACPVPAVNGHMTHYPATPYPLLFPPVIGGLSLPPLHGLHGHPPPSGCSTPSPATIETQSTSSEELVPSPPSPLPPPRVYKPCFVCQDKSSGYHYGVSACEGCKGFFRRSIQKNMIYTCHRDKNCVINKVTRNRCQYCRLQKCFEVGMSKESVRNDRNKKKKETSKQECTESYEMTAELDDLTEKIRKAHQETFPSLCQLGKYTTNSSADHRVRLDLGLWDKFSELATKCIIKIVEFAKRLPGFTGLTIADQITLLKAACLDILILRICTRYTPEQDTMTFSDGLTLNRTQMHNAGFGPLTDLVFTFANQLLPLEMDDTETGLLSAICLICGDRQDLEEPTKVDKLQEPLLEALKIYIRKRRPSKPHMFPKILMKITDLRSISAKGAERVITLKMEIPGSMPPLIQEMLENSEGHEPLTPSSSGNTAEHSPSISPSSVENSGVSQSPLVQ
The experiment is described as follows: Relative transcriptional activation in COS cells expressing Retinoic acid receptor beta compared to ATRA. The class given is functional, cell-based. A digest of the protocol: as §1

Experiment [6] has as its target T3, Retinoic acid receptor beta (Homo sapiens). Nature of the experiment: Inhibition of [3H]ATRA binding to Retinoic acid receptor beta (RAR-beta). A digest of the protocol:
as §2

With `Cc1cc(C)c2sc(-c3ccc(-c4ccc(C(=O)O)cc4)[nH]3)cc2c1`, the “Relative IC50” value came out at 3.6 in experiment [1] and 0.062 µM in experiment [3]. Also, the Relative EC30 in experiment [2] was found to be 0.0024 µM; in experiment [4], 2.9 µM; in experiment [5], 1.3 µM.

In the case of `Cc1ccc2cc(-c3ccc(-c4ccc(C(=O)O)cc4)[nH]3)oc2c1C`, the “Relative IC50” value was 2.4 in experiment [1] and 0.012 µM in experiment [3]. Moreover, the results for the Relative EC30 in experiment [2], in experiment [4] and in experiment [5] were 0.0031 µM, 2 µM and 0.16 µM, respectively.

Take `Cc1cccc2cc(-c3ccc(-c4ccc(C(=O)O)cc4)[nH]3)oc12`: the “Relative IC50” value in experiment [1] is 0.98; in experiment [3], 0.0016 µM. Besides, the Relative EC30 in experiment [2] came to 0.0008 µM; in experiment [4] it was 1 µM; in experiment [5], 0.092 µM.

With `O=C(O)c1ccc(-c2ccc(-c3cc4c(C(F)(F)F)ccc(F)c4o3)[nH]2)cc1`, the “Relative IC50” value in experiment [1] turned out to be 0.37; in experiment [6] it was 0.5 µM; in experiment [3], 0.0019 µM. In addition, the Relative EC30 in experiment [2] is 0.00029 µM; in experiment [4], 0.11 µM; in experiment [5] it was 0.0085 µM.

In the case of `Cc1cc(C)c2oc(-c3ccc(-c4ccc(C(=O)O)cc4)[nH]3)cc2c1`, the “Relative IC50” value is 1.2 in experiment [1] and 0.016 µM in experiment [3]. Moreover, the Relative EC30 in experiment [2] turned out to be 0.001 µM; in experiment [4], 0.89 µM; in experiment [5], 0.38 µM.

For `Cc1ccc(C)c2sc(-c3ccc(-c4ccc(C(=O)O)cc4)[nH]3)cc12`, the “Relative IC50” value in experiment [1] was determined as 0.75; in experiment [3] it was 0.0061 µM. In addition, the results for the Relative EC30 in experiment [2], in experiment [4] and in experiment [5] were 0.0013 µM, 0.84 µM and 0.13 µM, respectively.

On to `COc1ccc(C)c2oc(-c3ccc(-c4ccc(C(=O)O)cc4)[nH]3)cc12`, for which the figures for the “Relative IC50” value in experiment [1] and in experiment [3] were 4.7 and 0.015 µM, respectively. Also, the Relative EC30 is 0.006 µM in experiment [2], 3.7 µM in experiment [4] and 0.73 µM in experiment [5].

In the case of `O=C(O)c1ccc(-c2ccc(-c3cc4c(Cl)ccc(Cl)c4o3)[nH]2)cc1`, the results for the “Relative IC50” value in experiment [1], in experiment [6] and in experiment [3] were 1.3, 0.69 µM and 0.0015 µM, respectively. Besides, the results for the Relative EC30 in experiment [2], in experiment [4] and in experiment [5] were 0.0007 µM, 0.82 µM and 0.11 µM, respectively.

As for `Cc1cc(C)c2oc(-c3ccc(-c4ccc(C(=O)O)cc4)[nH]3)cc2c1C`, the “Relative IC50” value in experiment [1] stood at 2.2; in experiment [3] it was 0.0094 µM. Moreover, the Relative EC30 came to 0.002 µM in experiment [2], 0.48 µM in experiment [4] and 0.2 µM in experiment [5].

As to `Cc1ccc(C)c2oc(-c3ccc(-c4ccc(C(=O)O)cc4)[nH]3)cc12`, the “Relative IC50” value in experiment [1] came to 0.76; in experiment [6], 0.49 µM; in experiment [3] it was 0.0014 µM. Further, the Relative EC30 in experiment [2] stood at 0.00037 µM; in experiment [4], 0.24 µM; in experiment [5], 0.025 µM.
